Experimental data taken from ChEMBL document CHEMBL5696442, “Discovery of type II inhibitors of TGFβ-activated kinase 1 (TAK1) and mitogen-activated protein kinase kinase kinase kinase 2 (MAP4K2)” (J Med Chem, 2015).
The source made the active and inactive calls. No cut-off for these calls is given here.

Experiments:
[1] = target: Tyrosine-protein kinase Fyn (Homo sapiens) (UniProt P06241); assay: Inhibition of FYN ACT labeling site in human Huh-7 cell lysate at 1 uM by KiNativ Profiling analysis relative to control; format: subcellular
[2] = target: Serine/threonine-protein kinase 16 (Homo sapiens) (UniProt O75716); assay: Inhibition of MPSK1 Lys2 labeling site in human Huh-7 cell lysate at 1 uM by KiNativ Profiling analysis relative to control; format: subcellular
[3] = target: T1, Interleukin-1 receptor-associated kinase 4 (Homo sapiens) (UniProt Q9NWZ3); assay: Inhibition of IRAK4 Lys2 labeling site in human Huh-7 cells at 1 uM by KiNativ Profiling analysis relative to control; format: cell-based
T1 sequence (whole entry): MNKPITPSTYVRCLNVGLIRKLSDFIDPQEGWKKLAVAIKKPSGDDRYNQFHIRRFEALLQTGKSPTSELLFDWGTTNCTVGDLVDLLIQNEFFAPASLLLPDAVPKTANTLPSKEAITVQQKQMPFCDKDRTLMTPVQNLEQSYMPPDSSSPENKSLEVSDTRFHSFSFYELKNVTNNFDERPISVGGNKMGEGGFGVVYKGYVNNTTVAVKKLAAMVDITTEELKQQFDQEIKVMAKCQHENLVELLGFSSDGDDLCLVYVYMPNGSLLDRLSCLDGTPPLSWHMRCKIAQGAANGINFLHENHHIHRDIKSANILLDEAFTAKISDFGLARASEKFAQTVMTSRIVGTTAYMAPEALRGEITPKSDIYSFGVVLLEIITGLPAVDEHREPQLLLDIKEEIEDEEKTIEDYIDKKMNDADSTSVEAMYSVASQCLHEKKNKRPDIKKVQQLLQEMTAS

[4] = target: MAP/microtubule affinity-regulating kinase 3 (Homo sapiens) (UniProt P27448); assay: Inhibition of MARK3 Lys2 labeling site in human Huh-7 cells at 1 uM by KiNativ Profiling analysis relative to control; format: cell-based
[5] = target: Myosin light chain kinase, smooth muscle (Homo sapiens) (UniProt Q15746); assay: Inhibition of smMLCK Lys2 labeling site in human Huh-7 cells at 1 uM by KiNativ Profiling analysis relative to control; format: cell-based
[6] = target: Ankyrin repeat and protein kinase domain-containing protein 1 (Homo sapiens) (UniProt Q8NFD2); assay: Inhibition of ANKK1 (unknown origin) at 1 uM by Ambit Kinomescan binding assay relative to control
[7] = target: Cyclin-dependent kinase 18 (Homo sapiens) (UniProt Q07002); assay: Inhibition of PCTK3 (unknown origin) at 1 uM by Ambit Kinomescan binding assay relative to control
How it was run: (§1)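 In vitro ATP-site competition binding assay against a panel of over 420 kinases (KinomeScan), with compound tested at 10 or 1 μM.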

[8] = target: Ribosomal protein S6 kinase alpha-6 (Homo sapiens) (UniProt Q9UK32); assay: Inhibition of C-terminal RSK4 kinase domain 2 (unknown origin) at 1 uM by Ambit Kinomescan binding assay relative to control
[9] = target: Mitogen-activated protein kinase 14 (Homo sapiens, UniProt Q16539); assay: Inhibition of p38 alpha in human A-375 cells at 0.05 uM by KiNativ Profiling analysis relative to control; format: cell-based
[10] = target: Tyrosine-protein kinase HCK (Homo sapiens) (UniProt P08631); assay: Inhibition of HCK (unknown origin) at 1 uM by Ambit Kinomescan binding assay relative to control; values are per cent of control
[11] = target: Activin receptor type-1B (Homo sapiens) (UniProt P36896); assay: Inhibition of ACVR1B (unknown origin) at 10 uM by Ambit Kinomescan binding assay
[12] = target: Tyrosine-protein kinase receptor UFO (Homo sapiens) (UniProt P30530); assay: Inhibition of AXL (unknown origin) at 10 uM by Ambit Kinomescan binding assay; how it was run: as §1
[13] = target: Tyrosine-protein kinase JAK1 (Homo sapiens) (UniProt P23458); assay: Inhibition of JAK1 domain2 Lys1 labeling site in human A-375 cells at 0.05 uM by KiNativ Profiling analysis relative to control; format: cell-based
[14] = target: Tyrosine-protein kinase JAK1 (Homo sapiens) (UniProt P23458); assay: Inhibition of JAK1 Domain 2 ACT labeling site in human Huh-7 cells at 10 uM by KiNativ Profiling analysis relative to control; format: cell-based
[15] = target: RPS6KA1/RPS6KA2/RPS6KA3 (Homo sapiens) (UniProt P51812+Q15349+Q15418); assay: Inhibition of RSK1/2/3 Domain 1 K2 labeling site harbouring DLKPENILLDEEGHIKLTDFGLSK in human Huh-7 cells at 10 uM by KiNativ Profiling analysis relative to control; format: cell-based

Chain of Tyrosine-protein kinase JAK1 (Homo sapiens) (P23458 whole entry, the tested form may be a part): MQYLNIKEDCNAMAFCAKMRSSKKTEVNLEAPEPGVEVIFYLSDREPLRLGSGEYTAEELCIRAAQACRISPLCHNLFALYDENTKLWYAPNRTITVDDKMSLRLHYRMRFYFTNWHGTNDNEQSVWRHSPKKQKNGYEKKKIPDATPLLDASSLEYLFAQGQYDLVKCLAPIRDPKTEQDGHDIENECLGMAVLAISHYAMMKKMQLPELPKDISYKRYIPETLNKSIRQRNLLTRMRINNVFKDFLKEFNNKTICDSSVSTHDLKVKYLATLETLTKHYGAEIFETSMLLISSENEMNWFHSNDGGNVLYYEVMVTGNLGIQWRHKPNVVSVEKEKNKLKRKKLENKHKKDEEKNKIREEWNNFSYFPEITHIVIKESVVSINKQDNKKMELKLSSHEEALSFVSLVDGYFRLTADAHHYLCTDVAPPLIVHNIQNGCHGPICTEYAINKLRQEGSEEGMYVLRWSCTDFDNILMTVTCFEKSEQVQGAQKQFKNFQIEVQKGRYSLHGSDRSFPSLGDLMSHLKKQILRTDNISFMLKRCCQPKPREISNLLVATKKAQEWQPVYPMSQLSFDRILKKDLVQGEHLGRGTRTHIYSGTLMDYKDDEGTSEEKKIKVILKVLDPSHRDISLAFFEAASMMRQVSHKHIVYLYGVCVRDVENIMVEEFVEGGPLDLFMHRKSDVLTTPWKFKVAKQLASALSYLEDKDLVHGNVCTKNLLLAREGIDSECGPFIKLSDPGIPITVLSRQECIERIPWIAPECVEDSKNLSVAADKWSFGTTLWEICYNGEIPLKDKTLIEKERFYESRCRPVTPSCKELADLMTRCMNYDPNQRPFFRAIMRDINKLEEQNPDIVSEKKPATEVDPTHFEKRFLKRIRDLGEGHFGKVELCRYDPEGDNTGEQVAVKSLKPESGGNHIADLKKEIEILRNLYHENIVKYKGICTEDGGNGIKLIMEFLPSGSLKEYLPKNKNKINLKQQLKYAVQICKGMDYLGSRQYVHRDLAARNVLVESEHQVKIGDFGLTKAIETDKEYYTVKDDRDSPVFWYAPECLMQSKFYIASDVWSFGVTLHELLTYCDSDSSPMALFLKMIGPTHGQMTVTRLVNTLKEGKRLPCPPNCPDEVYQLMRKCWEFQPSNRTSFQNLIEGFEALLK
Chain of Activin receptor type-1B (Homo sapiens) (P36896 whole entry): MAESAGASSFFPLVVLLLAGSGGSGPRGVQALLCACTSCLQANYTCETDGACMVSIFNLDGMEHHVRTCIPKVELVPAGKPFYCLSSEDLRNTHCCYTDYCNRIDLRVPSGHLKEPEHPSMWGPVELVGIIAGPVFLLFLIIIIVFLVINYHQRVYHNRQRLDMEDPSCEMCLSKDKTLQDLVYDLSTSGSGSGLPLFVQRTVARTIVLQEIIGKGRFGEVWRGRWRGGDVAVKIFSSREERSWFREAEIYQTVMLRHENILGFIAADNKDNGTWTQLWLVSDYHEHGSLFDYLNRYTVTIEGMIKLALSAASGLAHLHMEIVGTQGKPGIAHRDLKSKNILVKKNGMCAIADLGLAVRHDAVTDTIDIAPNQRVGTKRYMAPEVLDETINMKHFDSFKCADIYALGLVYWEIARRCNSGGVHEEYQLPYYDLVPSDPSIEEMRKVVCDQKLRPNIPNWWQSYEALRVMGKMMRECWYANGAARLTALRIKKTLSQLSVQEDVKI
Chain of Mitogen-activated protein kinase 14 (Q16539 whole entry): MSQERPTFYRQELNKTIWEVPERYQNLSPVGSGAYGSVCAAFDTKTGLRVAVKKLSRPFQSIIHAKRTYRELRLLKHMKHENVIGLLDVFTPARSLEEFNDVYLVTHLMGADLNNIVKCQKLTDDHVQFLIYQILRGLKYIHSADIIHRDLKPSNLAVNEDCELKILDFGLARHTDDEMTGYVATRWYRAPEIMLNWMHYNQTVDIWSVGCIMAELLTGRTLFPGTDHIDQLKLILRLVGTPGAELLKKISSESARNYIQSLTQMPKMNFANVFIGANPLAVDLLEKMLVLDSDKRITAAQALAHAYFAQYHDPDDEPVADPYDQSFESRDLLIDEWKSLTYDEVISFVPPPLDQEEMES
Chain of Tyrosine-protein kinase Fyn (Homo sapiens) (P06241 2-537 limits assumed): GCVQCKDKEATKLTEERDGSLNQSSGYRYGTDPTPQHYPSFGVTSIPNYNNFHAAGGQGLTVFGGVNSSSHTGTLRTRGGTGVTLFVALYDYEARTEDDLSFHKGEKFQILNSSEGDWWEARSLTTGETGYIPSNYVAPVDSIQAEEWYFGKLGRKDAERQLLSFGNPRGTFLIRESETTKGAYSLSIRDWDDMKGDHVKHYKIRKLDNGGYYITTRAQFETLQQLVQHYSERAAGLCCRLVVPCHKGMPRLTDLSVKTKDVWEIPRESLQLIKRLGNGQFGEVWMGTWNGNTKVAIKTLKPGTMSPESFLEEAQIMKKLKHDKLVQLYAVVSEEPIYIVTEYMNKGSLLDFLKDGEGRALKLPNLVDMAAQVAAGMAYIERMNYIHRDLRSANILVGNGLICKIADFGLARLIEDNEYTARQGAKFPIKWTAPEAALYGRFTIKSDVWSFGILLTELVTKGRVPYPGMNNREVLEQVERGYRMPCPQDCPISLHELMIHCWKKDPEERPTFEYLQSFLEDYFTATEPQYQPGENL
Chain of MAP/microtubule affinity-regulating kinase 3 (Homo sapiens) (P27448 whole entry, looked up): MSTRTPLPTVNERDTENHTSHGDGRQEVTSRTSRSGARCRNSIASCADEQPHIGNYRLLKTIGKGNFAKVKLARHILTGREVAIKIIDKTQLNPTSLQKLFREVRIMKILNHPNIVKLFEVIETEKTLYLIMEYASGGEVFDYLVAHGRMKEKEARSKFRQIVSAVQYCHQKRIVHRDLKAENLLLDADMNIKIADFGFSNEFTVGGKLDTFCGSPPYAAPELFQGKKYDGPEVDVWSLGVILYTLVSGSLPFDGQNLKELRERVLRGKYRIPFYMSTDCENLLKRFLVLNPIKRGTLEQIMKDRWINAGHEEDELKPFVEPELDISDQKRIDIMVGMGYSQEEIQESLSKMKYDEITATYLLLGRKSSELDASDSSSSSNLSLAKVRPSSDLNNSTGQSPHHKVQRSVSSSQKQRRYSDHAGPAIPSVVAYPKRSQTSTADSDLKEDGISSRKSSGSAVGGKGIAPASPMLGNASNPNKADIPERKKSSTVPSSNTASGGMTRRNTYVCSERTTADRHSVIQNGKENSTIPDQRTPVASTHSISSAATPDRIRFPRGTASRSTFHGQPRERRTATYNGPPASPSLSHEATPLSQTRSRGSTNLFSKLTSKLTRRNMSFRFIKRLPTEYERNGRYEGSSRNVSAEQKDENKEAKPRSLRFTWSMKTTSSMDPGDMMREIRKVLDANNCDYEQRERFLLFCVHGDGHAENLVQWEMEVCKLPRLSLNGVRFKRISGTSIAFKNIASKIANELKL
Chain of Serine/threonine-protein kinase 16 (Homo sapiens) (O75716 whole entry): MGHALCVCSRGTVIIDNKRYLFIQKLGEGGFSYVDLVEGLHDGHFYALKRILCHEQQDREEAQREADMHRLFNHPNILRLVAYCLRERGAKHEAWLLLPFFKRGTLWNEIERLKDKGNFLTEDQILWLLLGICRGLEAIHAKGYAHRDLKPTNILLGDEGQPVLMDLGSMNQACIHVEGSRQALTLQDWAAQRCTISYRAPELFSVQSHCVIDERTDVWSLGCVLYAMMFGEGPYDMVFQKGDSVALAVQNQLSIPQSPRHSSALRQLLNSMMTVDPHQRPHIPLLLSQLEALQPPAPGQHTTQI
Chain of Tyrosine-protein kinase HCK (Homo sapiens) (P08631 2-526 limits assumed): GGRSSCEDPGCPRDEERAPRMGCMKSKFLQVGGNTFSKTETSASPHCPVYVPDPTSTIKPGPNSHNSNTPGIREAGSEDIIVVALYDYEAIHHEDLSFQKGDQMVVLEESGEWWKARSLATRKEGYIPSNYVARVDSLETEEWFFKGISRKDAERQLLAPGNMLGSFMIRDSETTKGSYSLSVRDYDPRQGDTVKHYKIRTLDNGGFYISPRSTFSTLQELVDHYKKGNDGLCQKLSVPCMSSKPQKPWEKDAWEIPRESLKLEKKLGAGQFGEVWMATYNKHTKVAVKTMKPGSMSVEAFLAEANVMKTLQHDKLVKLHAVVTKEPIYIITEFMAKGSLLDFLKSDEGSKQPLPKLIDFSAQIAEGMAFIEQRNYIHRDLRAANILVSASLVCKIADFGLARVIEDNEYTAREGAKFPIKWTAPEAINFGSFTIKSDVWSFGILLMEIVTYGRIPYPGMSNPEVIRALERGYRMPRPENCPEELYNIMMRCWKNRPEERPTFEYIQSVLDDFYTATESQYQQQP
Chain of Tyrosine-protein kinase receptor UFO (Homo sapiens) (P30530 whole entry, the tested form may be a part): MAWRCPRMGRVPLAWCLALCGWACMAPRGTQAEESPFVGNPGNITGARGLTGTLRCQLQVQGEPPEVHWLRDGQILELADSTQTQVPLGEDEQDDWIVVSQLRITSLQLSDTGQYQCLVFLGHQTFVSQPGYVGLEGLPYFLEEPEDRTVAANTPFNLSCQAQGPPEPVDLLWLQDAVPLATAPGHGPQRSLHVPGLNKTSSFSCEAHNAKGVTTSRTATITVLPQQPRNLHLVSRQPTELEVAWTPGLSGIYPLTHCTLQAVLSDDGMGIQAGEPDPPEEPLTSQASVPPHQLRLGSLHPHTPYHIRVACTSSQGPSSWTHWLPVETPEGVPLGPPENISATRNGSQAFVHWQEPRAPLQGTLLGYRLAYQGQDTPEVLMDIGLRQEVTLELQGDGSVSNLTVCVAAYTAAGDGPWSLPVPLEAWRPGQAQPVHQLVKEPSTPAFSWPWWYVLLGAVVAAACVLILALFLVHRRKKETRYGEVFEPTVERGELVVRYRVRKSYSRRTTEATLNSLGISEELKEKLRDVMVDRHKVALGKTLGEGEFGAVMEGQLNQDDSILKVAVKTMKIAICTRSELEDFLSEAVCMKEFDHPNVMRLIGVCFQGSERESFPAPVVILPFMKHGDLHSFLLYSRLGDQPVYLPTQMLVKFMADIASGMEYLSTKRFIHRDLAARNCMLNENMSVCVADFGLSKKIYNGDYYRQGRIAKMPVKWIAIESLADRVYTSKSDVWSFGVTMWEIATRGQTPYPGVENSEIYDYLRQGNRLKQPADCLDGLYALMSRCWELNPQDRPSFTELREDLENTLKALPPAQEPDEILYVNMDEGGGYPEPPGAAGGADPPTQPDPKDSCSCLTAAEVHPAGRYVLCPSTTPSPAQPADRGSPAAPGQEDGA

`CNc1cc(Oc2cc(C(=O)Nc3cc(N4CCN(C)CC4)cc(C(F)(F)F)c3)ccc2C)ncn1` was tested. Which inhibition [1] did it give?
Its inhibition is 22%.

And the inhibition [2]?
The inhibition was 4.6%.

And the inhibition [3]?
Its inhibition is 0.4%.

And the inhibition [4]?
The inhibition was 11.3%.

What about the inhibition [5] of the same compound?
Its inhibition is 34.3%.

Which inhibition [6] does the source give for `CCN1CCN(Cc2ccc(NC(=O)c3ccc(C)c(/C=C/c4cnc5[nH]ccc5c4OC)c3)cc2C(F)(F)F)CC1` here?
The inhibition was 6%.

And the inhibition [7]?
The inhibition was 84%.

What about the inhibition [8] of the same compound?
The inhibition was 50%.

And the inhibition [9]?
Its inhibition is 73.1%.

What about the residual activity [10] of the same compound?
Its residual activity is 0.5%.

With `CCN1CCN(Cc2ccc(NC(=O)c3ccc(C)c(Oc4ccnc5[nH]ccc45)c3)cc2C(F)(F)F)CC1` as the compound, how does the inhibition [11] read?
The inhibition was “inactive”.

What about the inhibition [12] of the same compound?
Its inhibition is “inactive”.

What about the inhibition [13] of the same compound?
Its inhibition is 17.4%.

What about the inhibition [14] of the same compound?
Its inhibition is 41.1%.

And the inhibition [15]?
Its inhibition is -6.5%.
